Laboratory results published in ChEMBL document CHEMBL5712087, “Targeting bromodomain-containing protein 4 (BRD4) inhibits MYC expression in colorectal cancer cells” (Neoplasia, 2019).
Calls of active or inactive are those of the source.

Key:
COLO 320 = experiment: Inhibition of colony formation in human COLO 320 cells at 500 to 1000 nM by crystal violet staining analysis; type: functional, cell-based; settings: dose 500-1000 nM
Outline: (§1)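 Exponentially growing cells (1-2x10^3) plated in six-well plates; after 48 h treated with indicated concentrations for 3–5 days, then methanol-fixed and crystal violet stained. Cell lines maintained at 37 °C, 5% CO2 in serum-supplemented medium, STR-validated, mycoplasma-tested, <15 passages.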

DLD-1 = experiment: Inhibition of colony formation in human DLD-1 cells at 500 to 1000 nM by crystal violet staining analysis; type: functional, cell-based; settings: dose 500-1000 nM; outline: as §1
HCT-116 [1] = experiment: Inhibition of colony formation in human HCT116 p53+/+ cells at 500 to 1000 nM by crystal violet staining analysis; type: functional, cell-based; settings: dose 500-1000 nM; outline: as §1
HCT-116 [2] = experiment: Inhibition of colony formation in human HCT116 p53-/- cells at 500 to 1000 nM by crystal violet staining analysis; type: functional, cell-based; settings: dose 500-1000 nM; outline: as §1
HT-29 = experiment: Inhibition of colony formation in human HT-29 cells at 500 to 1000 nM by crystal violet staining analysis; type: functional, cell-based; settings: dose 500-1000 nM; outline: as §1
LS174T = experiment: Inhibition of colony formation in human LS174T cells at 500 to 1000 nM by crystal violet staining analysis; type: functional, cell-based; settings: dose 500-1000 nM; outline: as §1
SW480 = experiment: Inhibition of colony formation in human SW480 cells at 500 to 1000 nM by crystal violet staining analysis; type: functional, cell-based; settings: dose 500-1000 nM; outline: as §1
[3] = biological target: Bromodomain-containing protein 4 (Homo sapiens) (UniProt O60885); settings: SW480, dose 500-1000 nM, time 24.0 hrs
[4] = biological target: Bromodomain-containing protein 4 (Homo sapiens) (UniProt O60885); settings: LS174T, dose 500-1000 nM, time 24.0 hrs
[5] = biological target: Bromodomain-containing protein 4 (Homo sapiens) (UniProt O60885); settings: HT-29, dose 500-1000 nM, time 24.0 hrs
[6] = biological target: Bromodomain-containing protein 4 (Homo sapiens) (UniProt O60885); settings: HCT-116, dose 500-1000 nM, time 24.0 hrs
[7] = biological target: Bromodomain-containing protein 4 (Homo sapiens) (UniProt O60885); settings: HCT-116, dose 500-1000 nM, time 24.0 hrs; remark: listed apart in the source
[8] = biological target: Bromodomain-containing protein 4 (Homo sapiens) (UniProt O60885); settings: DLD-1, dose 500-1000 nM, time 24.0 hrs
[9] = biological target: Bromodomain-containing protein 4 (Homo sapiens) (UniProt O60885); settings: COLO 320, dose 500-1000 nM, time 24.0 hrs
[10] = biological target: Bromodomain-containing protein 4 (Homo sapiens) (UniProt O60885); settings: LS174T, dose 500-1000 nM, time 24.0 hrs; remark: listed apart in the source
[11] = biological target: Bromodomain-containing protein 4 (Homo sapiens) (UniProt O60885); settings: LS174T, dose 500-1000 nM, time 24.0 hrs; remark: listed apart in the source

Measured: inhibition

Cc1sc2c(c1C)C(c1ccc(Cl)cc1)=N[C@@H](CC(=O)OC(C)(C)C)c1nnc(C)n1-2
active: all assays above
